Results collected from several papers.
Compare with care: the assays were run in different laboratories.
Target: Megakaryocyte-associated tyrosine-protein kinase (MATK, Homo sapiens, UniProt P42679)
Residues used in one study (P42679 1-507): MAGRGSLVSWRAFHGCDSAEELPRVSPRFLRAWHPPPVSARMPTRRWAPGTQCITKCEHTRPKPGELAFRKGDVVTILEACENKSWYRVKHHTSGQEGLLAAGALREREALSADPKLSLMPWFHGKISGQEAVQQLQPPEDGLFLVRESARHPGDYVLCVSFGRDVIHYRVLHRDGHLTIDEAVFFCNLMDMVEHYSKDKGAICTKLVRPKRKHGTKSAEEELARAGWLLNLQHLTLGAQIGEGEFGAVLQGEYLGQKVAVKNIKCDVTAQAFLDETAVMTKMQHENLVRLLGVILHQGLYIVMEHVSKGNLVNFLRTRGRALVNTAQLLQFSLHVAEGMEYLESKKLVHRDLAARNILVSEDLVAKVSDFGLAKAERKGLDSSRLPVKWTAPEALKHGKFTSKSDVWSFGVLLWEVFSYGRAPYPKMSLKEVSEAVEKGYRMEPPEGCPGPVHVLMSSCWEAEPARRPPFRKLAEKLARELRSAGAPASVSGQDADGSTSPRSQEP

The remaining binding of O=C(NCCCN1CCOCC1)c1ccc(Nc2nccc(-c3cc4ccccc4s3)n2)cc1 is reported as 55% (binding; competition with immobilised ligand; 1 µM).
The remaining binding of NS(=O)(=O)c1cc(NC(=O)C2(c3ccccc3Cl)CC2)ccc1Oc1cccc(Cl)c1 is reported as 100% (cell-free assay; competition with immobilised ligand; 1 µM).
For CN(C)c1nccc(-c2cnc3ncccn23)n1, the remaining binding was 50% (binding; 1 µM).
With CS(=O)(=O)N1CCCC(NC(=O)[C@H](CCC2CCCCC2)NC(=O)c2ccc(CNc3ncnc4c3nnn4-c3ccccc3)cc2)C1 (stereo partly drawn) the remaining binding was 100% (cell-free assay; competition with immobilised ligand; 0.1 µM).
With C[C@H]1CCN(c2nccc(-c3cnn4ncccc34)n2)C1 the remaining binding was 90% (binding; 1 µM).
CO[C@@H](C)c1c(Nc2ccc([C@@H](N(C)C(=O)C3CCS(=O)(=O)CC3)C(F)(F)F)cc2)cnc2cc(Cl)nn12 has a remaining binding of 98% (cell-free assay; competition with immobilised ligand; 1 µM).
COc1cnc(Nc2cccc(S(N)(=O)=O)c2)nc1N1CCN(c2ccccc2)CC1 gave a remaining binding of 57% (binding; competition with immobilised ligand; 1 µM).
C=CC(=O)N1CCC(C(=O)NCC(=O)N2CCN(c3nc(-c4cnc(N)nc4C(F)F)nc(N4CCOCC4)n3)CC2)CC1 has a remaining binding of 78% (binding; competition with immobilised ligand; 1 µM).
The remaining binding of c1cnn2ncc(-c3ccnc(N4CCC45COC5)n3)c2c1 is reported as 87% (binding; 1 µM).
For O=C(NCC1CCOCC1)c1n[nH]cc1NC(=O)c1c(F)cccc1F, the remaining binding was 79% (binding; competition with immobilised ligand; 1 µM).
CN(CCCC(F)(F)F)c1nccc(-c2cnn3ncccc23)n1 gave a remaining binding of 72% (binding; 1 µM).
For CCCOc1ccc([C@@H]2[C@@H](C(=O)O)[C@H](c3ccc4c(c3)OCO4)CN2CC(=O)Nc2c(CC)cccc2CC)cc1, the remaining binding was 90% (cell-free assay; competition with immobilised ligand; 1 µM).
O=C(NCCCN1CCOCC1)c1ccc(Nc2ncc(Cl)c(-c3ccc(Cl)s3)n2)cc1 gave a remaining binding of 48% (binding; competition with immobilised ligand; 1 µM).
C[C@@H](c1ccc(-n2cnc3c(N)ncnc32)cc1)N1CCc2nn(C)c(Cc3ccccc3)c2C1=O has a remaining binding of 69% (binding; competition with immobilised ligand; 0.1 µM).
For CC1CCCN1c1nccc(-c2cnn3ncccc23)n1 (stereo not drawn), the remaining binding was 100% (binding; 1 µM).
The remaining binding of COc1cnc(Nc2cccc(S(N)(=O)=O)c2)nc1N1CCN(c2ccccc2)C(=O)C1 is reported as 79% (binding; competition with immobilised ligand; 1 µM).
O=C1CCc2cc(Nc3cc(OC4CCOCC4)c([N+](=O)[O-])cc3Cl)ccc2N1 gave a remaining binding of 100% (cell-free assay; competition with immobilised ligand; 1 µM).
With COc1ncc2cc3ccccc3nc2c1C#N the remaining binding was 100% (cell-free assay; competition with immobilised ligand; 5 µM).
NS(=O)(=O)c1cc(NC(=O)Cc2ccccc2)ccc1Oc1cccc(Cl)c1 has a remaining binding of 68% (cell-free assay; competition with immobilised ligand; 1 µM).
With N[C@@H]1CCN(c2nccc(-c3cnn4ncccc34)n2)C1 the remaining binding was 100% (binding; 1 µM).
O=C(c1ccc(Nc2ncc(Cl)c(-c3ccc(Cl)s3)n2)cc1)N1CCC(N2CCCC2)CC1 has a remaining binding of 50% (binding; competition with immobilised ligand; 1 µM).
